Test results taken from ChEMBL document CHEMBL3826885, “Similarities and differences in affinity and binding modes of tricyclic pyrimido- and pyrazinoxanthines at human and rat adenosine receptors” (Bioorg Med Chem, 2016).
Values after ≈ are worked out from the molar mass of the structure shown.

Assays:
Adenosine receptor A1 [1] = biological target: T1, Adenosine receptor A1 (Rattus norvegicus, UniProt P25099); assay: Displacement of [3H]CCPA from adenosine receptor A1 in rat brain cortical membranes; type: cell membranes
T1 sequence (P25099 whole entry): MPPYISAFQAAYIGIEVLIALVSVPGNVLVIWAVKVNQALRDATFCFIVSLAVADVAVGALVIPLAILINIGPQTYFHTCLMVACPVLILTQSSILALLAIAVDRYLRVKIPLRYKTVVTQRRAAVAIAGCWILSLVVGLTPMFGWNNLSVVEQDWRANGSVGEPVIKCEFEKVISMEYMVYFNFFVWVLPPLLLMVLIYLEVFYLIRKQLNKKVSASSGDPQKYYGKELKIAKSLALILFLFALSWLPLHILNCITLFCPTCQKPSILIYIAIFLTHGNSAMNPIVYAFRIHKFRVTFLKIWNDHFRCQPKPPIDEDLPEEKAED
Summary of the method: (§1)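 Native rat receptors: A1 in brain cortical membranes with [3H]CCPA, A2A in brain striatal membranes, from frozen unstripped rat brains. Compounds were first screened at a single high concentration in three independent experiments.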

Adenosine receptor A2a [2] = biological target: Adenosine receptor A2a (Rattus norvegicus, UniProt P30543); assay: Displacement of [3H]MSX2 from adenosine receptor A2a in rat brain striatal membranes; type: cell membranes, Membrane
Chain of Adenosine receptor A2a (Rattus norvegicus, UniProt P30543) (P30543 whole entry): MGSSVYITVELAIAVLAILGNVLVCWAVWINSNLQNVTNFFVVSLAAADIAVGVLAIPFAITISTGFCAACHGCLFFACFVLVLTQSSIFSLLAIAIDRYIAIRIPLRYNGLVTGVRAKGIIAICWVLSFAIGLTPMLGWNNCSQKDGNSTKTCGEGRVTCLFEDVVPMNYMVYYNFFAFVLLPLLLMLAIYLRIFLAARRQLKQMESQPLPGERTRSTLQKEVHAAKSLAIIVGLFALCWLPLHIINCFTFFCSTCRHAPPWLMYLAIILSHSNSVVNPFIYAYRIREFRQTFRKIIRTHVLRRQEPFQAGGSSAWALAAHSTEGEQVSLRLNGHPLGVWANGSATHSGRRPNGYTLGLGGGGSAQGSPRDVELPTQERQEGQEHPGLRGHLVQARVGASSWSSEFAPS
Summary of the method: as §1, with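 “experiments. Active compounds then had full inhibition curves over at least 3 orders of magnitude of concentration.” for “experiments.”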

Adenosine receptor A2b [3] = biological target: T2, Adenosine receptor A2b (Homo sapiens, UniProt P29275); assay: Displacement of [3H]PSB-603 from recombinant human adenosine receptor A2b expressed in CHO cell membranes
T2 sequence (P29275 whole entry): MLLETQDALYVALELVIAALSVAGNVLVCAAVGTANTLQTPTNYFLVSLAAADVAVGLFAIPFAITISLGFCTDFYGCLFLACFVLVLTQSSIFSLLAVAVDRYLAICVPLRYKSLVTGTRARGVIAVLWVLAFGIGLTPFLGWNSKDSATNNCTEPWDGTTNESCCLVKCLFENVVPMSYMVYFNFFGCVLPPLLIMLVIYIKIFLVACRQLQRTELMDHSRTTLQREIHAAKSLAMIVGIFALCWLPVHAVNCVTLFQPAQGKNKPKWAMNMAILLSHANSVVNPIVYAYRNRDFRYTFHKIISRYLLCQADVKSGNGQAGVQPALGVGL
Summary of the method: (§2)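 Membranes came from CHO cells expressing recombinant receptors (human A1, A2A, A2B, A3; rat A2B, A3). Radioligands were [3H]CCPA for A1 and [3H]PSB-11 or [3H]NECA for A3. A single high concentration was screened first, in three experiments for A1/A2A and two for A2B/A3.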

[4] = biological target: T3, Adenosine receptor A2b (Homo sapiens) (UniProt P29275); assay: Displacement of [3H]PSB-603 from recombinant human adenosine receptor A2b expressed in CHO cell membranes at 1 uM
T3 sequence (whole entry): T2 sequence (P29275 whole entry)
Summary of the method: as §2, with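 “A2B/A3. Full inhibition curves spanning at least 3 log units were run for potent compounds.” for “A2B/A3.”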

[5] = biological target: T4, Adenosine receptor A3 (Homo sapiens) (UniProt P0DMS8); assay: Displacement of [3H]PSB11 from recombinant human adenosine receptor A3 expressed in CHO cell membranes at 1 uM
T4 sequence (whole entry): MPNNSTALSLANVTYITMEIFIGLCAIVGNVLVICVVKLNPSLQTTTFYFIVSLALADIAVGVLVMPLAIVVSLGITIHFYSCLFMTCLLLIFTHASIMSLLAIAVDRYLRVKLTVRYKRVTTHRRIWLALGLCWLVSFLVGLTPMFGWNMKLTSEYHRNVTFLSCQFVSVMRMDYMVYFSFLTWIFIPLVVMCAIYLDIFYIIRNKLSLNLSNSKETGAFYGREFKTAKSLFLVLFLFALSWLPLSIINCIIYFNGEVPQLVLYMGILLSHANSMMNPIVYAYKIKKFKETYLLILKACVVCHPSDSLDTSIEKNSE
Summary of the method: as §2, with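 “A2B/A3. Full inhibition curves spanning at least 3 log units were run for potent compounds.” for “A2B/A3.”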

[6] = biological target: T5, Adenosine receptor A1 (Rattus norvegicus) (UniProt P25099); assay: Displacement of [3H]CCPA from adenosine receptor A1 in rat brain cortical membranes at 10 uM; type: cell membranes; conditions: 10 uM
T5 sequence (whole entry): T1 sequence (P25099 whole entry)
Summary of the method: as §1, with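 “experiments. Active compounds then had full inhibition curves over at least 3 orders of magnitude of concentration.” for “experiments.”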

Adenosine receptor A3 [7] = biological target: T6, Adenosine receptor A3 (Homo sapiens, UniProt P0DMS8); assay: Displacement of [3H]PSB-11 from recombinant human adenosine receptor A3 expressed in CHO cell membranes
T6 sequence (P0DMS8 whole entry): T4 sequence (whole entry)

[8] = Solubility of compound in water at 20 degC by UV-spectroscopic analysis; type: physicochemical
Summary of the method: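 Suspensions were boiled 5 min, left overnight at 20 °C, and filtered. Filtrates were diluted 10-80-fold in MeOH and read by UV in MeOH/H2O (90% v/v). Concentration came from standard curves of seven concentrations from 10^-3 to 10^-1 mg/mL, using linear regression of two neighbouring points and multiplying by the dilution.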

[9] = biological target: T5, Adenosine receptor A1 (Rattus norvegicus); assay: Displacement of [3H]CCPA from adenosine receptor A1 in rat brain cortical membranes at 1 uM; type: cell membranes
Summary of the method: as §1, with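 “experiments. Active compounds then had full inhibition curves over at least 3 orders of magnitude of concentration.” for “experiments.”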

[10] = biological target: Adenosine receptor A2a (Rattus norvegicus) (UniProt P30543); assay: Displacement of [3H]MSX2 from Adenosine receptor A2a in rat brain striatal membranes at 1 uM; type: cell membranes; conditions: Membrane
Chain of Adenosine receptor A2a (Rattus norvegicus) (P30543 whole entry): as the sequence (P30543 whole entry) above
Summary of the method: as §1, with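 “experiments. Active compounds then had full inhibition curves over at least 3 orders of magnitude of concentration.” for “experiments.”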

Adenosine receptor A2b [11] = biological target: T7, Adenosine receptor A2b (Rattus norvegicus, UniProt P29276); assay: Displacement of [3H]PSB-603 from recombinant rat adenosine receptor A2b expressed in CHO cell membranes; summary of the method: as §2
T7 sequence (P29276 whole entry): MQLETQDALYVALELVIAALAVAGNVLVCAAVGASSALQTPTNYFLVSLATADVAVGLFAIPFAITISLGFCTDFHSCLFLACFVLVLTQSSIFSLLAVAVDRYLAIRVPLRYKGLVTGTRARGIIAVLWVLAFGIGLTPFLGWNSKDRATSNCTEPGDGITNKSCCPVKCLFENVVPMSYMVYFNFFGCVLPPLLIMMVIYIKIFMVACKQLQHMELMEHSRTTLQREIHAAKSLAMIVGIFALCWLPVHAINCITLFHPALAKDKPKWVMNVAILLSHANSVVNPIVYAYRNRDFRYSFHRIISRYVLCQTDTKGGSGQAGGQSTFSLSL

[12] = biological target: T8, Adenosine receptor A2b (Rattus norvegicus) (UniProt P29276); assay: Displacement of [3H]PSB-603 from recombinant rat adenosine receptor A2b expressed in CHO cell membranes at 1 uM
T8 sequence (whole entry): T7 sequence (P29276 whole entry)
Summary of the method: as §2, with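 “A2B/A3. Full inhibition curves spanning at least 3 log units were run for potent compounds.” for “A2B/A3.”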

Adenosine receptor A3 [13] = biological target: T9, Adenosine receptor A3 (Rattus norvegicus, UniProt P28647); assay: Displacement of [3H]NECA from recombinant rat adenosine receptor A3 expressed in CHO cell membranes; summary of the method: as §2
T9 sequence (P28647 whole entry): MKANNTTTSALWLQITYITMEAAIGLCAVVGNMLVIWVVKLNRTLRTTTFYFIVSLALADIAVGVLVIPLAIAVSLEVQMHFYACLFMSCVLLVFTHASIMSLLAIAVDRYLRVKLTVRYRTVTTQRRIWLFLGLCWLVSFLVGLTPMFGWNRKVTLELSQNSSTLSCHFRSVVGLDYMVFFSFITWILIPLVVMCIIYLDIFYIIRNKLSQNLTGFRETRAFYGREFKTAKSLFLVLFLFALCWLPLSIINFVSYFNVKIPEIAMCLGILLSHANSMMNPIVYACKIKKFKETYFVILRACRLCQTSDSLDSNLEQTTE

[14] = biological target: T10, Adenosine receptor A3 (Rattus norvegicus) (UniProt P28647); assay: Displacement of [3H]NECA from recombinant rat adenosine receptor A3 expressed in CHO cell membranes at 1 uM
T10 sequence (whole entry): T9 sequence (P28647 whole entry)
Summary of the method: as §2, with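 “A2B/A3. Full inhibition curves spanning at least 3 log units were run for potent compounds.” for “A2B/A3.”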

Adenosine receptor A1 [15] = biological target: T11, Adenosine receptor A1 (Homo sapiens, UniProt P30542); assay: Displacement of [3H]CCPA from recombinant human adenosine receptor A1 expressed in CHO cell membranes
T11 sequence (P30542 whole entry): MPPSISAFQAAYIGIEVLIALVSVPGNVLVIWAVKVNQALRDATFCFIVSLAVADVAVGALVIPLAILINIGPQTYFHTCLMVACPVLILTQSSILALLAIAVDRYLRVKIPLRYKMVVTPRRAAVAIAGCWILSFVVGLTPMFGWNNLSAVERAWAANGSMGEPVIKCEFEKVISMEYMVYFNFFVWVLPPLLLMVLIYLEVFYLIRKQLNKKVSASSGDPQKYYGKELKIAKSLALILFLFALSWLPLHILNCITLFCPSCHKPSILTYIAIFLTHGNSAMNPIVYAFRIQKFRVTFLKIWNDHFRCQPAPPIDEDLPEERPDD
Summary of the method: as §2, with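 “A2B/A3. Full inhibition curves spanning at least 3 log units were run for potent compounds.” for “A2B/A3.”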

[16] = biological target: T12, Adenosine receptor A1 (Homo sapiens) (UniProt P30542); assay: Displacement of [3H]CCPA from recombinant human adenosine receptor A1 expressed in CHO cell membranes at 1 uM
T12 sequence (whole entry): T11 sequence (P30542 whole entry)
Summary of the method: as §2, with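 “A2B/A3. Full inhibition curves spanning at least 3 log units were run for potent compounds.” for “A2B/A3.”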

Adenosine receptor A2a [17] = biological target: T13, Adenosine receptor A2a (Homo sapiens, UniProt P29274); assay: Displacement of [3H]MSX2 from recombinant human adenosine receptor A2a expressed in CHO cell membranes
T13 sequence (P29274 whole entry): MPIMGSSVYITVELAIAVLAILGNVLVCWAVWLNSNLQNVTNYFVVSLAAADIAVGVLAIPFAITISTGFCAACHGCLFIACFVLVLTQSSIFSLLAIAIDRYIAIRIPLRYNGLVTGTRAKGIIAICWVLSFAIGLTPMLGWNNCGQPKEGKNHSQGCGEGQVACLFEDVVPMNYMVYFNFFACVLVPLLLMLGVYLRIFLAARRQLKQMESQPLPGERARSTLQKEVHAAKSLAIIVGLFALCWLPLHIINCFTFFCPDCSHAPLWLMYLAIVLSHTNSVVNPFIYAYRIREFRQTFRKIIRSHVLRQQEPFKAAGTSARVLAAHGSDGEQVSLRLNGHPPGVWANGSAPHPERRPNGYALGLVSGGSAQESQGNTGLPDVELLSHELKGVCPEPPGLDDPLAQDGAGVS
Summary of the method: as §2, with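 “A2B/A3. Full inhibition curves spanning at least 3 log units were run for potent compounds.” for “A2B/A3.”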

Adenosine receptor A2a [18] = biological target: T13, Adenosine receptor A2a; assay: Displacement of [3H]MSX2 from recombinant human adenosine receptor A2a expressed in CHO cell membranes at 1 uM
Summary of the method: as §2, with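 “A2B/A3. Full inhibition curves spanning at least 3 log units were run for potent compounds.” for “A2B/A3.”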

| Ki (Adenosine receptor A1 [1]) | Ki (Adenosine receptor A2a [2]) | Ki (Adenosine receptor A2b [3]) | inhibition [4] | inhibition [5] | inhibition [6] | Ki (Adenosine receptor A3 [7]) | solubility [8] | inhibition [9] | inhibition [10] | Ki (Adenosine receptor A2b [11]) | inhibition [12] | Ki (Adenosine receptor A3 [13]) | inhibition [14] | Ki (Adenosine receptor A1 [15]) | inhibition [16] | Ki (Adenosine receptor A2a [17]) | inhibition (Adenosine receptor A2a [18]) | Compound |
| --- | --- | --- | --- | --- | --- | --- | --- | --- | --- | --- | --- | --- | --- | --- | --- | --- | --- | --- |
|  |  |  |  |  |  |  | 63 µg/mL (≈ 171 µM) |  |  |  |  |  |  |  |  |  |  | COc1ccc(CCN2CCCn3c2nc2c3c(=O)n(C)c(=O)n2C)cc1 |
|  |  |  |  |  |  |  | 51 µg/mL (≈ 149 µM) |  |  |  |  |  |  |  |  |  |  | COc1ccc(N2CCCn3c2nc2c3c(=O)n(C)c(=O)n2C)cc1 |

Second part, the compound before the results:

| Compound | Ki (Adenosine receptor A1 [1]) | Ki (Adenosine receptor A2a [2]) | Ki (Adenosine receptor A2b [3]) | inhibition [4] | inhibition [5] | inhibition [6] | Ki (Adenosine receptor A3 [7]) | solubility [8] | inhibition [9] | inhibition [10] | Ki (Adenosine receptor A2b [11]) | inhibition [12] | Ki (Adenosine receptor A3 [13]) | inhibition [14] | Ki (Adenosine receptor A1 [15]) | inhibition [16] | Ki (Adenosine receptor A2a [17]) | inhibition (Adenosine receptor A2a [18]) |
| --- | --- | --- | --- | --- | --- | --- | --- | --- | --- | --- | --- | --- | --- | --- | --- | --- | --- | --- |
| Cn1c(=O)c2c(nc3n2CCN(CCc2ccc(OCCN4CCOCC4)cc2)C3)n(C)c1=O | > 10000 nM | 11500 nM | > 1000 nM | 4% | 3% | 22% | > 1000 nM |  |  |  |  |  |  |  |  |  |  |  |
| CCN(CC)CCOc1ccc(CCN2CCn3c(nc4c3c(=O)n(C)c(=O)n4C)C2)cc1 | > 10000 nM | 7850 nM | > 1000 nM | 19% | 0% | 42% | > 1000 nM |  |  |  |  |  |  |  |  |  |  |  |
| CCCCn1c(=O)c2c(nc3n2CCCN3c2ccc(OCCN(C)C)cc2)n(CCCC)c1=O | 56 nM | 1050 nM | > 1000 nM | 40% | 38% |  | > 1000 nM | 255 µg/mL (≈ 528 µM) | 72% | 47% | > 1000 nM | 9% | > 1000 nM | 15% | 539 nM | 43% | 1030 nM | 52% |
| CCCCn1c(=O)c2c(nc3n2CCCN3c2ccc(OCCN(CC)CC)cc2)n(CCCC)c1=O | 137 nM | 1460 nM | > 1000 nM | 6% | 44% |  | > 1000 nM |  | 55% | 49% | > 1000 nM | 6% | > 1000 nM | 16% | 1190 nM | 30% | 1010 nM | 54% |
